{"data": "Assay results of several laboratories", "UGT1A9": "UDP-glucuronosyltransferase 1A9 (UGT1A9, Homo sapiens, UniProt O60656)", "note": "Each line is one published result; the experiments were not run side by side."}
{"Compound": "CC(C)(O)c1cn(-c2ccc(-c3cc(F)c(CO)c(S(C)(=O)=O)c3)cc2)c(C(C)(C)c2cccc(F)c2Cl)n1", "system": "male cynomolgus monkey, plasma", "conditions": "intravenous, 1 mg/kg, single dose", "quantity": "clearance", "value": "9.4 mL/min/kg"}
{"Compound": "N#CC(C(=O)Nc1cccc(C(F)(F)F)c1)=C1Sc2nc3ccc(S(=O)(=O)N4CCCC4)cc3nc2S1", "tested on": "WI-38", "test": "cell growth or viability, MTT", "conditions": "3.125 µM, 24 h", "quantity": "viability", "value": "100%"}
{"Compound": "CN(CCC(=O)O)C(=O)c1ccc2c(c1)CC[C@@H]1[C@@H]2CC[C@]2(C)C(c3cncc(F)c3)=CC[C@@H]12", "tested on": "UGT1A9", "test": "enzyme activity, inhibitor", "quantity": "IC50", "value": "> 30 µM"}
{"Compound": "O=C1CCCCC1=C1Sc2nc3ccc(S(=O)(=O)N4CCCC4)cc3nc2S1", "tested on": "WI-38", "test": "cell growth or viability, MTT", "conditions": "25 µM, 24 h", "quantity": "viability", "value": "70.8%"}
{"Compound": "CON=C(N)c1ccc(-c2ccc(-c3ccc(C(N)=NOC)cc3)o2)cc1", "tested on": "Cytochrome P450 1A1 (CYP1A1, Homo sapiens, UniProt P04798)", "test": "enzyme activity, substrate", "quantity": "Km", "value": "0.5 µM"}
{"Compound": "CC(=O)c1cc(C(=O)N[C@@H](C)Cn2ccc(-c3ccc(C#N)c(Cl)c3)n2)[nH]n1", "tested on": "UGT1A9", "test": "enzyme activity, inhibitor", "system": "human, liver microsomes", "quantity": "IC50", "value": "> 50 µM"}
{"Compound": "N#Cc1cc(NC(=O)[C@H]2c3ccccc3C(=O)N(CC(F)(F)F)[C@@H]2c2cccnc2)ccc1F", "test": "metabolic stability", "system": "dog, liver microsomes", "quantity": "half-life", "value": "> 4 h"}
{"Compound": "C[C@H](O)c1cc(C(=O)N[C@@H](C)Cn2ccc(-c3ccc(C#N)c(Cl)c3)n2)n[nH]1", "tested on": "UGT1A9", "test": "enzyme activity, inhibitor", "system": "human, liver microsomes", "quantity": "IC50", "value": "> 100 µM"}
{"Compound": "CC(C)(O)c1cn(-c2ccc(-c3ccc(CO)c(S(C)(=O)=O)c3)cc2)c(Cc2ccccc2Cl)n1", "system": "cynomolgus monkey, plasma", "conditions": "intravenous, 0.25 mg/kg, single dose", "quantity": "clearance", "value": "61 mL/min/kg"}
